ChEMBL document CHEMBL1671756, “In vitro and in vivo antifungal susceptibilities of the Mucoralean fungus Cunninghamella” (2010)
The source made the active and inactive calls. The rule behind the calls is not given here.

What was measured:
Assay type in all cases: functional, organism-based
[1] = test system: Cunninghamella bertholletiae; assay: Antifungal activity against Cunninghamella bertholletiae FMR 9598 infected in neutropenic OF1 mouse assessed as increase in mouse survival rate at 0.8 mg/kg, iv qd administered 1 day after infection for 7 days relative to untreated control; parameters: dose 0.8 mg/kg
Summary of the method: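 Male OF1 mice (~30 g) were made neutropenic with cyclophosphamide 200 mg/kg i.p. plus 5-fluorouracil 150 mg/kg i.v. 1 day before challenge. Challenge was 1 × 10⁴ CFU sporangiospores in 0.2 ml saline via the lateral tail vein. Mice got ceftazidime 5 mg/day s.c. on days 1–7. Dosing started 24 h post-challenge for 7 days. There were 10 mice/group, observed daily for 20 days. Kaplan-Meier analysis with log-rank test.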

[2] = test system: Cunninghamella bertholletiae; assay: Antifungal activity against Cunninghamella bertholletiae UTHSC 05-2275 infected in neutropenic OF1 mouse assessed as decreased fungal load in kidney at 0.8 mg/kg, iv qd administered 1 day post infection measured after 4 to 5 days relative to untreated control; parameters: dose 0.8 mg/kg
Summary of the method: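 Neutropenic male OF1 mice (cyclophosphamide 200 mg/kg i.p. + 5-fluorouracil 150 mg/kg i.v., day −1) were infected i.v. with 1 × 10⁴ CFU. Ten mice per group were treated from day 1 and killed by CO₂ on day 5, or on day 4 if moribund. Half of each brain, lung and kidney was homogenized in 1 ml saline. Ten-fold dilutions were plated on PDA for 24 h at 35°C and counted as log₁₀ CFU/g.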

[3] = test system: Cunninghamella bertholletiae; assay: Antifungal activity against Cunninghamella bertholletiae UTSCH 05-2275 infected in diabetic OF1 mouse assessed as decreased fungal load in lung at 0.8 mg/kg, iv qd administered 1 day post infection measured after 4 to 5 days relative to untreated control; parameters: dose 0.8 mg/kg
Summary of the method: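 Diabetic OF1 mice (streptozocin 210 mg/kg i.p.; glucose >250 mg/dl) were infected i.v. with 1 × 10⁵ CFU, with ceftazidime cover. Ten per group were treated from day 1 and killed day 5, or day 4 if moribund. Half-organ homogenates (brain, lung, kidney) in 1 ml saline were serially diluted 10-fold on PDA, incubated 24 h at 35°C, and reported as log₁₀ CFU/g tissue.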

[4] = test system: Cunninghamella bertholletiae; assay: Antifungal activity against Cunninghamella bertholletiae UTHSC 06-1945 infected in neutropenic OF1 mouse assessed as decreased fungal load in kidney at 0.8 mg/kg, iv qd administered 1 day post infection measured after 4 to 5 days relative to untreated control; parameters: dose 0.8 mg/kg
Summary of the method: (§1)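 Neutropenic male OF1 mice (cyclophosphamide 200 mg/kg i.p. plus 5-fluorouracil 150 mg/kg i.v., day −1) were given 1 × 10⁴ CFU sporangiospores i.v. in 0.2 ml saline. Treatment from 24 h: 0.8 mg/kg i.v. or oral doses once daily; 10 mice per group. Killed at day 5 (day 4 if moribund). About half of brain, lungs and kidneys homogenized in saline; 10-fold dilutions plated on PDA for 24 h at 35°C; log₁₀ CFU/g tissue.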

[5] = test system: Cunninghamella bertholletiae; assay: Antifungal activity against Cunninghamella bertholletiae UTHSC 05-2275 infected in neutropenic OF1 mouse assessed as decreased fungal load in kidney at 40 mg/kg, po qd administered 1 day post infection measured after 4 to 5 days relative to untreated control; parameters: dose 40 mg/kg; summary of the method: as §1
[6] = test system: Cunninghamella bertholletiae; assay: Antifungal activity against Cunninghamella bertholletiae UTSCH 05-2275 infected in diabetic OF1 mouse assessed as decreased fungal load in kidney at 40 mg/kg, po qd administered 1 day post infection measured after 4 to 5 days relative to untreated control; parameters: dose 40 mg/kg
Summary of the method: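 Diabetic male OF1 mice (streptozocin 210 mg/kg i.p.; glucose above 250 mg/dl) were challenged i.v. with 1 × 10⁵ CFU sporangiospores. Oral once-daily dosing from day 1 for 7 days; 10 mice per group. Killed at day 5 (day 4 if moribund). About half of each organ homogenized in saline; serial 10-fold dilutions plated on PDA for 24 h at 35°C; log₁₀ CFU/g tissue.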

[7] = test system: Cunninghamella bertholletiae; assay: Antifungal activity against Cunninghamella bertholletiae UTHSC 05-2275 infected in neutropenic OF1 mouse assessed as decreased fungal load in lung at 40 mg/kg, po qd administered 1 day post infection measured after 4 to 5 days relative to untreated control; parameters: dose 40 mg/kg; summary of the method: as §1
[8] = test system: Cunninghamella bertholletiae; assay: Antifungal activity against Cunninghamella bertholletiae FMR-9598 infected in neutropenic OF1 mouse assessed as decreased fungal load in brain at 60 mg/kg, po qd administered 1 day post infection measured after 4 to 5 days relative to untreated control; parameters: dose 60 mg/kg; summary of the method: as §1
[9] = test system: Cunninghamella bertholletiae; assay: Antifungal activity against Cunninghamella bertholletiae UTHSC 05-2275 infected in neutropenic OF1 mouse assessed as decreased fungal load in brain at 40 mg/kg, po qd administered 1 day post infection measured after 4 to 5 days relative to untreated control; parameters: dose 40 mg/kg; summary of the method: as §1
[10] = test system: Cunninghamella bertholletiae; assay: Antifungal activity against Cunninghamella bertholletiae UTHSC 05-2275 infected in neutropenic OF1 mouse assessed as decreased fungal load in brain at 60 mg/kg, po qd administered 1 day post infection measured after 4 to 5 days relative to untreated control; parameters: dose 60 mg/kg; summary of the method: as §1
[11] = test system: Cunninghamella bertholletiae; assay: Antifungal activity against Cunninghamella bertholletiae UTHSC 05-2275 infected in neutropenic OF1 mouse assessed as increase in mouse survival rate at 40 mg/kg, po qd administered 1 day after infection for 7 days relative to untreated control; parameters: dose 40 mg/kg
Summary of the method: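 Male OF1 mice, about 30 g, made neutropenic with cyclophosphamide 200 mg/kg i.p. plus 5-fluorouracil 150 mg/kg i.v. 1 day before challenge. Infected i.v. via the lateral tail vein with 1 × 10⁴ CFU of hemacytometer-counted sporangiospores in 0.2 ml saline. Ceftazidime 5 mg/day s.c. on days 1–7. Oral treatment started 24 h after challenge; 10 mice per group; checked daily for 20 days; Kaplan-Meier mean survival time, log-rank test.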

| SMILES | Activity [1] | Activity [2] | Activity [3] | Activity [4] | Activity [5] | Activity [6] | Activity [7] | Activity [8] | Activity [9] | Activity [10] | Activity [11] |
| --- | --- | --- | --- | --- | --- | --- | --- | --- | --- | --- | --- |
| C[C@@H]1[C@H](O)[C@@H](C)/C=C/C=C/C=C/C=C/C=C/C=C/C=C/[C@H](O[C@@H]2O[C@H](C)[C@@H](O)[C@H](N)[C@@H]2O)C[C@@H]2O[C@](O)(C[C@@H](O)C[C@@H](O)[C@H](O)CC[C@@H](O)C[C@@H](O)CC(=O)O[C@H]1C)C[C@H](O)[C@H]2C(=O)O [AMPHOTERICIN B] | inactive | Active | inactive | Active | – | – | – | – | – | – | – |
| CC[C@@H]([C@H](C)O)n1ncn(-c2ccc(N3CCN(c4ccc(OC[C@@H]5CO[C@@](Cn6cncn6)(c6ccc(F)cc6F)C5)cc4)CC3)cc2)c1=O [POSACONAZOLE] | – | – | – | – | Active | Active | Active | Active | Active | Active | Active |
